According to the array DNA melting data of Ke et al. (doi:10.1101/2024.01.08.574731):

What was measured:
[1] = folding enthalpy; higher = less favourable; fluorescence melt of hairpins on a sequencing array, two-state fit; settings: sodium 0.088 M
In short: (§1)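 To match UV melts, fitted temperatures were raised by 9.35 °C. These fits were bootstrapped two-state models that gave melting temperature and folding enthalpy, combined by inverse variance over four replicates. The input was normalised Cy3 fluorescence of library hairpins with annealed Cy3 and quencher oligos on a sequenced MiSeq flow cell, imaged in 50 mM Na-HEPES pH 8.0, 25 mM NaCl in 2.5 °C steps up to 60 °C.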

[2] = melting temperature; fluorescence melt of hairpins on a sequencing array, two-state fit, raised by 9.35 °C to match UV melts; settings: sodium 0.088 M
In short: as §1

Sequence | folding enthalpy [1] | Tm [2]
GCAAACGAAAGTTTGTGC ((((((....)))..))) | -25.2 kcal/mol | 52.8 °C
GACGACGGAAACATCGTC (((((.(....).))))) | -34.2 kcal/mol | 45.7 °C
GACCGCGGAAACGCGGCC (.(((((....))))).) | -10.1 kcal/mol | 52.5 °C
GTTCCCGAAAGGGGAAC ((((((....))).))) | -20.8 kcal/mol | 57.4 °C
GCGTCGCGAAAGCTTCGC (((..((....))..))) | -19.7 kcal/mol | 53.5 °C
GACCACGGAAACACGGTC ((((..(....)..)))) | -30.3 kcal/mol | 35.3 °C
GATCTTGATAAGATC ((((((...)))))) | -21.6 kcal/mol | 43.6 °C
GCCGACACGAAAGTGGGC (((..(((....)))))) | -24.5 kcal/mol | 53.1 °C
GTCGATGGAAACATCGGC (.(((((....))))).) | -42.2 kcal/mol | 56.1 °C
GCGATTCGTCGC ((((....)))) | -28.4 kcal/mol | 54.5 °C
GCTCATGGAAACATGGGC ((.((((....)))).)) | -34.2 kcal/mol | 53 °C
GGTCACGAAAGTGATACC ((((((....)))..))) | -11.7 kcal/mol | 44.7 °C
GCTGATGCGAAAGCAAGC (((..(((....)))))) | -19.4 kcal/mol | 43.5 °C
GATCAAATCTTTGATC ((((((....)))))) | -30.3 kcal/mol | 47.7 °C
GCCAACCGAAAGGTAGGC (((.(((....))).))) | -39.1 kcal/mol | 60.4 °C
GACGTTGAAAAACGTC ((((((....)))))) | -33.9 kcal/mol | 60.1 °C
GCTACGCGAAAGCGGGGC ((..(((....)))..)) | -20.7 kcal/mol | 63.7 °C
GATCCCGAAAGGGGTATC ((((((....)))..))) | -11.8 kcal/mol | 35.7 °C
GATCCTGGCCAGGATC ((((((....)))))) | -47.6 kcal/mol | 61.3 °C
GACGCGGCGAAAGCCGTC (((..(((....)))))) | -5.1 kcal/mol | 32.6 °C
GATCTACGCGTAGATC ((((((....)))))) | -52.1 kcal/mol | 55.5 °C
GCTACAGGAAACTGTGGC ((.((((....)))).)) | -39 kcal/mol | 51.8 °C
GATCAAAAGATTGATC ((((((....)))))) | -20.6 kcal/mol | 33.3 °C

Sequence | folding enthalpy [1] | Tm [2]
GATCCCTACTGGGATC ((((((....)))))) | -37.7 kcal/mol | 64.4 °C
GCGGCCGAAAGGCTCGC ((((((....))).))) | -23.5 kcal/mol | 68.8 °C
GCGAGAGTCGC ((((...)))) | -11.3 kcal/mol | 55.5 °C
GCAGCATCGAAAGATTGC (((..(((....)))))) | -16.9 kcal/mol | 33.9 °C
GCGAGGCGAAAGCTACGC (((..((....))..))) | -24.3 kcal/mol | 62 °C
GCGCCGGGAAACCAGCGC ((((.((....)).)))) | -44.5 kcal/mol | 59.1 °C
GGATCCGAAAGGACGTCC ((((((....)))..))) | -13.8 kcal/mol | 31.9 °C
GATCAGACGGCTGATC ((((((....)))))) | -52.4 kcal/mol | 51.7 °C
GACGCCCCGAAAGGGGTC (((..(((....)))))) | -7.73 kcal/mol | 40.2 °C
GTGGAGGGAAACTTCCAC (((((.(....).))))) | -30.4 kcal/mol | 47.3 °C
GCTCGTCGAAAGACAAGC (((.(((....))).))) | -24.7 kcal/mol | 49.5 °C
GCCGCAACGAAAGTTGGC (((..(((....)))))) | -11.2 kcal/mol | 48 °C
GTTTAGGGAAACCTGAAC (((.(((....))).))) | -34.8 kcal/mol | 38.5 °C
GAATCACGAAAGTGGTTC (((.(((....))).))) | -40.3 kcal/mol | 53.2 °C
GATCCCCGACGGGATC ((((((....)))))) | -27.3 kcal/mol | 56.8 °C
GACCTACGAAAGTATGTC (((.(((....))).))) | -33.4 kcal/mol | 41 °C
GAAATCGGAAACGATTTC (((((((....))))))) | -42.9 kcal/mol | 59.5 °C
GATCCAAGTTTGGATC ((((((....)))))) | -41.1 kcal/mol | 52.1 °C
GTAGCGGGAAACCGCCAC ((.((((....)))).)) | -11.7 kcal/mol | 38.7 °C
GCAGACGGAAACATCCGC ((.((.(....).)).)) | -13.3 kcal/mol | 26.5 °C
GGCAAGGCGAAAGCCGCC (((..(((....)))))) | -13.6 kcal/mol | 59.6 °C
GATCATTTCAATGATC ((((((....)))))) | -42.2 kcal/mol | 52.3 °C
GTACACGGAAACATGTAC (((((.(....).))))) | -28.3 kcal/mol | 34.2 °C

Sequence | folding enthalpy [1] | Tm [2]
GCTTCCGGAAACGAAAGC ((((.((....)).)))) | -29.7 kcal/mol | 43 °C
GGGATACCGAAAGGTCCC (((..(((....)))))) | -17.4 kcal/mol | 45.2 °C
GCATTGCGAAAGCCGTGC (((..((....))..))) | -22 kcal/mol | 41.2 °C
GTCTTTACGAAAGTAGAC (((..(((....)))))) | -17.4 kcal/mol | 31.8 °C
GGTAAACGAAAGTTAACC (((.(((....))).))) | -30.5 kcal/mol | 43.2 °C
GATCTTTGCGAAGATC ((((((....)))))) | -45.8 kcal/mol | 47.6 °C
GATCCATGTGTGGATC ((((((....)))))) | -37.2 kcal/mol | 56.5 °C
GTTCACGAAAGTGGAAAC ((((((....)))..))) | -13.4 kcal/mol | 30.9 °C
GCTCACGGAAACGTGGGC ((.((((....)))).)) | -47.8 kcal/mol | 59.6 °C
GTCTCGGGAAACTGAGGC (.(((.(....).))).) | -30.8 kcal/mol | 38.8 °C
GATCAAATGATTGATC ((((((....)))))) | -26.2 kcal/mol | 35.8 °C
GCGAGGGGAAACCTTCGC ((((.((....)).)))) | -35.4 kcal/mol | 56.3 °C
GCATAGCGAAAGCATTGC (((..((....))..))) | -18.4 kcal/mol | 50.7 °C
GATCAACTGCTTGATC ((((((....)))))) | -31.5 kcal/mol | 44 °C
GATCCAGTGATGGATC ((((((....)))))) | -35.2 kcal/mol | 56.6 °C
GATTACGAAAGTACATC ((((((....))).))) | -17.7 kcal/mol | 31.1 °C
GTAACTGGAAACAGTTAC (((((((....))))))) | -41.6 kcal/mol | 56.1 °C
GCCTTGCGAAAGCGACGC ((.(.((....)).).)) | -10.5 kcal/mol | 48.2 °C
GCGGAATCCGC ((((...)))) | -23.4 kcal/mol | 51.7 °C
GGAGCTGGAAACGGCTCC (((((.(....).))))) | -48.2 kcal/mol | 59.9 °C
GGTGTCACGAAAGTGACC (((..(((....)))))) | -10.2 kcal/mol | 50 °C
GGTAGGGGAAACCCTGCC ((.((((....)))).)) | -39.5 kcal/mol | 53.6 °C
GGCTCCCCGAAAGGGGCC (((..(((....)))))) | -12 kcal/mol | 50.9 °C

Sequence | folding enthalpy [1] | Tm [2]
GGCAATGGAAACACTGCC ((((.((....)).)))) | -33.2 kcal/mol | 44 °C
GTTAGCGAAAGCTAGAAC ((((((....)))..))) | -10 kcal/mol | 31.5 °C
GAACACCCGAAAGGGTTC (((..(((....)))))) | -8.81 kcal/mol | 30.7 °C
GTACGTCGAAAGACTTAC (((.(((....))).))) | -25.7 kcal/mol | 39.3 °C
GCTTCCGAAAGGACAGC ((((((....))).))) | -24.4 kcal/mol | 47.8 °C
GCGTCACAACGC ((((....)))) | -27.2 kcal/mol | 55.2 °C
GCGGCGGCCCGC ((((....)))) | -13.8 kcal/mol | 58.5 °C
GTGAGGACGAAAGTCCAC (((..(((....)))))) | -13.9 kcal/mol | 47.9 °C
GTATGGGGAAACCTATAC ((((.((....)).)))) | -30.3 kcal/mol | 38.4 °C
GCCCTCGAAAGAGAAGGC ((((((....)))..))) | -22.2 kcal/mol | 48.3 °C
GGGGGCGAAAGCCATCCC ((((((....)))..))) | -13.5 kcal/mol | 51.5 °C
GTGATCGAAAGATCGCAC ((((((....)))..))) | -18.1 kcal/mol | 51.8 °C
GATCCACTATTGGATC ((((((....)))))) | -40.9 kcal/mol | 49.8 °C
GAGCCCGGAAACGGACCC (.(.(((....))).).) | -11.2 kcal/mol | 25.7 °C
GTATGAGGAAACTCACAC ((.((((....)))).)) | -14.5 kcal/mol | 29.4 °C
GTTCGTGGAAACGTGAAC ((((..(....)..)))) | -15.3 kcal/mol | 34.8 °C
CGTGCGGAAACGCTTACG ((((((....)))..))) | -22.6 kcal/mol | 38.4 °C
GCTTCAGGAAACTGAAAC (.(((((....))))).) | -15 kcal/mol | 31.5 °C
GGCCCCGAAAGGGCGCC ((((((....))).))) | -18.5 kcal/mol | 68.6 °C
GTGGCCGGAAACGGCTGC (..((((....))))..) | -13 kcal/mol | 51.9 °C
GATCAACAGTTTGATC ((((((....)))))) | -31.2 kcal/mol | 41.3 °C
GTATACGAAAGTAGATAC ((((((....)))..))) | -10.1 kcal/mol | 24.9 °C
GATCTAACGTAGATC ((((((...)))))) | -24.5 kcal/mol | 36.1 °C
